# pIC50, pKi: −log10 of the molar value.
# Columns and labels:
# [1] = molecular target: T1, Prostaglandin E2 receptor EP1 subtype (Homo sapiens, UniProt P34995); experiment: Displacement of [3H]PGE2 from human PGE2-EP1 receptor expressed in CHO-K1 cells; assay type: cell-based
# T1 sequence (P34995 whole entry): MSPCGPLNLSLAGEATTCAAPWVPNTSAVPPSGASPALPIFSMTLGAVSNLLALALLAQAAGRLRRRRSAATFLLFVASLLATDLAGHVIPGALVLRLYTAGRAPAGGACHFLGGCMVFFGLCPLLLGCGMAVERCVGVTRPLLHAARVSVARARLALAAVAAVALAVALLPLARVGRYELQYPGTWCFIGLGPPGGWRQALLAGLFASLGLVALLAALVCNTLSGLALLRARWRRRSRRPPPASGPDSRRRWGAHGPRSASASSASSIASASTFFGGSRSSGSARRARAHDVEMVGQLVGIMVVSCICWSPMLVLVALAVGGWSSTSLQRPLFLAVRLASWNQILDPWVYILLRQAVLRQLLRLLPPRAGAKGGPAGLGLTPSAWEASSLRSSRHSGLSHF
# [2] = Distribution coefficient, logD at pH 7.4; assay type: physicochemical; details: octanol/water
# Outline: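 Distribution coefficient between n-octanol and water buffered to pH 7.4; log10 of ratio of equilibrium concentrations of all species.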
# [3] = Clearance in blood in rat at 10 mL/h/kg, iv; assay type: ADME, organism-based; details: whole blood
# Outline: (§1)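 Male rats (n = 1 per compound) dosed iv at 10 mL/h/kg over 1 h via femoral vein cannula, target 1 mg free compound/kg, formulated at 0.1 mg/mL in 0.9% saline with 2% DMSO and 10–20% Kleptose (some with a molar equivalent NaOH), filtered before dosing.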
# [4] = Volume of distribution at steady state in rat at 10 mL/h/kg, iv; assay type: ADME, organism-based; details: in vivo, read-out: Vdss; outline: as §1
# [5] = Half life in rat at 10 mL/h/kg, iv; assay type: ADME, organism-based; details: in vivo; outline: as §1
# Brain [6] = experiment: Drug uptake in FCA-induced hypersensitivity rat brain at 3 mg/kg, po administered with DMSO as vehicle; assay type: ADME, organism-based; design: dose 3 mg/kg, route oral; details: in vivo, read-out: Drug uptake
# Outline: (§2)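 CFA inflammatory pain rats dosed orally at 1, 3, 10 and 30 mg/kg in 2% DMSO and 20% Kleptose water; weight-bearing readout and blood/brain samples taken 1 h post-dose. Blood levels mean of seven rats; brain levels mean of two or three rats; Br:Bl average of three rats.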
# Brain [7] = experiment: Drug uptake in FCA-induced hypersensitivity rat brain at 10 mg/kg, po administered with DMSO as vehicle; assay type: ADME, organism-based; design: dose 10 mg/kg, route oral; details: in vivo, read-out: Drug uptake; outline: as §2
# Brain [8] = experiment: Drug uptake in FCA-induced hypersensitivity rat brain at 30 mg/kg, po administered with DMSO as vehicle; assay type: ADME, organism-based; design: dose 30 mg/kg, route oral; details: in vivo, read-out: Drug uptake; outline: as §2
# [9] = Ratio of drug level in brain to blood in FCA-induced hypersensitivity rat at 1 mg/kg, po administered with DMSO as vehicle; assay type: ADME, organism-based; design: dose 1 mg/kg, route oral; outline: as §2
# [10] = Ratio of drug level in brain to blood in FCA-induced hypersensitivity rat at 3 mg/kg, po administered with DMSO as vehicle; assay type: ADME, organism-based; design: dose 3 mg/kg, route oral; outline: as §2
# [11] = Ratio of drug level in brain to blood in FCA-induced hypersensitivity rat at 10 mg/kg, po administered with DMSO as vehicle; assay type: ADME, organism-based; design: dose 10 mg/kg, route oral; outline: as §2
# [12] = Ratio of drug level in brain to blood in FCA-induced hypersensitivity rat at 30 mg/kg, po administered with DMSO as vehicle; assay type: ADME, organism-based; design: dose 30 mg/kg, route oral; outline: as §2
# [13] = Drug level in Sprague-Dawley rat brain at steady state at […], iv after 18 hrs; assay type: ADME, organism-based; design: route intravenous; details: read-out: Drug uptake
# Outline: (§3)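 Male Sprague–Dawley rat given iv infusion over 18 h at 5 mL/kg/h (0.518 mg/kg/h) in 0.9% saline with 2% DMSO, 20% Kleptose. Serial blood samples every 15 min over last hour to confirm steady state; after 18 h blood taken, rat culled, brain homogenized; blood and brain analysed by LC/MS/MS.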
# [14] = Drug level in Sprague-Dawley rat blood at steady state at […], iv after 18 hrs; assay type: ADME, organism-based; design: route intravenous; details: whole blood, read-out: Drug uptake; outline: as §3
# [15] = Clearance at steady state in Sprague-Dawley rat blood at […], iv after 18 hrs; assay type: ADME, organism-based; design: route intravenous; details: whole blood; outline: as §3
# [16] = molecular target: T1, Prostaglandin E2 receptor EP1 subtype; experiment: Antagonist activity at PGE2-EP1 receptor assessed as PGE2-induced response by schild analysis; assay type: functional; details: read-out: pA2 (converted)
# Rattus norvegicus = experiment: Reversal of FCA-induced hypersensitivity in orally dosed rat assessed as reduction in weight bearing administered with DMSO as vehicle; assay type: functional; details: po
# Outline: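 The CFA inflammatory pain model used rats dosed orally at 1, 3, 10 and 30 mg/kg in 2% DMSO and 20% Kleptose in water. Weight bearing was the efficacy readout at 1 h post-dose. Blood (seven rats) and brain (two to three rats) were sampled at that time. ED50 was given in mg/kg.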
# [17] = Ratio of drug level in brain to blood in Sprague-Dawley rat at […], iv; assay type: ADME, organism-based; design: route intravenous; outline: as §3
# [18] = molecular target: T1, Prostaglandin E2 receptor EP1 subtype; experiment: Antagonist activity at PGE2-EP1 receptor assessed as PGE2-induced intracellular calcium mobilization; assay type: functional, cell-based
# [19] = molecular target: T2, Prostaglandin E2 receptor EP3 subtype (Homo sapiens, UniProt P43115); experiment: Antagonist activity at PGE2-EP3 receptor assessed as PGE2-induced intracellular calcium mobilization; assay type: functional, cell-based
# T2 sequence (P43115 whole entry): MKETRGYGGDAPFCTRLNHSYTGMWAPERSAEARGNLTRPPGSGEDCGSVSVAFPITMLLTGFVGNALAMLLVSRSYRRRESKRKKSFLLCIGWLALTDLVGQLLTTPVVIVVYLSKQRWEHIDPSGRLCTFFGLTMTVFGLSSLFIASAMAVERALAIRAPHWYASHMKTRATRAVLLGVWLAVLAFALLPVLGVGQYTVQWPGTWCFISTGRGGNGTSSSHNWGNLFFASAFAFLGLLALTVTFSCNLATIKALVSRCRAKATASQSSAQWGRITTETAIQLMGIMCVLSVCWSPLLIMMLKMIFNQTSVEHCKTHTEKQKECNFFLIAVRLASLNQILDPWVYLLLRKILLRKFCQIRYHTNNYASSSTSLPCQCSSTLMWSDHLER
# Cytochrome P450 1A2 = molecular target: T3, Cytochrome P450 1A2 (Homo sapiens, UniProt P05177); experiment: Inhibition of CYP1A2; assay type: ADME
# T3 sequence (P05177 whole entry): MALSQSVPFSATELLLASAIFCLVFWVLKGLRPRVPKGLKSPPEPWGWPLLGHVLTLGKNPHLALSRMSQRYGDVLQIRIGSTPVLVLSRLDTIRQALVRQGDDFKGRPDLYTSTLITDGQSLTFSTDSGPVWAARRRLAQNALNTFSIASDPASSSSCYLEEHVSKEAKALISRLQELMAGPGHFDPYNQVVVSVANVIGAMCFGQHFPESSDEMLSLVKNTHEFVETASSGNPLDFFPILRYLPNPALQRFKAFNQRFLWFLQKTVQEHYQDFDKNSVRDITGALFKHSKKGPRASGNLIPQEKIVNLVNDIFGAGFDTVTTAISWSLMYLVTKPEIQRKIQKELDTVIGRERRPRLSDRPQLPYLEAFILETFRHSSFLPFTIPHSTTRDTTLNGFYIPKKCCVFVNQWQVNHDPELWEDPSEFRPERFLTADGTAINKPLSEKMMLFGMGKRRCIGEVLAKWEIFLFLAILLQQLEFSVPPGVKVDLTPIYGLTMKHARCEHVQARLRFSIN
# Cytochrome P450 2C19 = Cytochrome P450 2C19 (Homo sapiens, UniProt P33261); experiment: Inhibition of CYP2C19; assay type: ADME
# Cytochrome P450 2C19, sequence (P33261 whole entry): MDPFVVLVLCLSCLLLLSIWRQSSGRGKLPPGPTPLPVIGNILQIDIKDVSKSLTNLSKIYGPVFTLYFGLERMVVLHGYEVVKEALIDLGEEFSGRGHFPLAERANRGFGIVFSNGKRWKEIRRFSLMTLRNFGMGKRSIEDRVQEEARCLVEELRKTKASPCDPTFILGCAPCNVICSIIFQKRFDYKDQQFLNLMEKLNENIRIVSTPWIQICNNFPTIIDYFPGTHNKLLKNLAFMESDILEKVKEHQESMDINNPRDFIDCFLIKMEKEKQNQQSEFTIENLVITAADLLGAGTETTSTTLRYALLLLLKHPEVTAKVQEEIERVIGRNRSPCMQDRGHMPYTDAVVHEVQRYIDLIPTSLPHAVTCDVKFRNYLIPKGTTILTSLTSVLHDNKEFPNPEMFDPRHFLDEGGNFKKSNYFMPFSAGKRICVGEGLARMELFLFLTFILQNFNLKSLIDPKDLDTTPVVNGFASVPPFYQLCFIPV
# Cytochrome P450 2C9 = Cytochrome P450 2C9 (Homo sapiens, UniProt P11712); experiment: Inhibition of CYP2C9; assay type: ADME
# Cytochrome P450 2C9, sequence (P11712 whole entry): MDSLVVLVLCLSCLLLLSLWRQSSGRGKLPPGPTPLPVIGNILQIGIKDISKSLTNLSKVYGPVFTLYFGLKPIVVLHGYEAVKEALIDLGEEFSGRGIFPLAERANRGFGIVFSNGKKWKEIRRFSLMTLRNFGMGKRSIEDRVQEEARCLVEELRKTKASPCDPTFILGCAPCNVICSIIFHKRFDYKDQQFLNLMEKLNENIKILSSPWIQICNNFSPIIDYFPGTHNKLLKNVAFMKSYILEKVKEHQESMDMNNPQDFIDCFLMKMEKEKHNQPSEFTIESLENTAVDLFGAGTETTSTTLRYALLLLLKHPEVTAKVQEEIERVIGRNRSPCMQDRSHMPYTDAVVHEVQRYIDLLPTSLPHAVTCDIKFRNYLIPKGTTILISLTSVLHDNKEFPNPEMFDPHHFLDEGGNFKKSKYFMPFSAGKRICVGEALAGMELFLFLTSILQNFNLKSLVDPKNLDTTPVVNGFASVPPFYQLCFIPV
# Cytochrome P450 2D6 = Cytochrome P450 2D6 (Homo sapiens, UniProt P10635); experiment: Inhibition of CYP2D6; assay type: ADME
# Cytochrome P450 2D6, sequence (P10635 whole entry): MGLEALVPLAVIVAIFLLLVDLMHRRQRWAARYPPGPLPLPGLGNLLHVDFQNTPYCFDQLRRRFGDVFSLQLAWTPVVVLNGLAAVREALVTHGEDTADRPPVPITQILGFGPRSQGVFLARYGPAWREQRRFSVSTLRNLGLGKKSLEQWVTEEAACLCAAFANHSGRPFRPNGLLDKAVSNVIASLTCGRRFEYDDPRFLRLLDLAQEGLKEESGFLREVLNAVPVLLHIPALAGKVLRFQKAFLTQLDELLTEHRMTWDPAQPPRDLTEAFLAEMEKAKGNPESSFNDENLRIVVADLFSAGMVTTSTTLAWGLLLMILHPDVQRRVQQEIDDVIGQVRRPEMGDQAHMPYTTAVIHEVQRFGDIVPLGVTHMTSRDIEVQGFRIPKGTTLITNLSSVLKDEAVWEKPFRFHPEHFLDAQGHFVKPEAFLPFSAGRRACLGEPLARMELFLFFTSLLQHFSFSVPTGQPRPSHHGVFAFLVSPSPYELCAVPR
# Cytochrome P450 3A4 = Cytochrome P450 3A4 (Homo sapiens, UniProt P08684); experiment: Inhibition of CYP3A4; assay type: ADME
# Cytochrome P450 3A4, sequence (P08684 whole entry): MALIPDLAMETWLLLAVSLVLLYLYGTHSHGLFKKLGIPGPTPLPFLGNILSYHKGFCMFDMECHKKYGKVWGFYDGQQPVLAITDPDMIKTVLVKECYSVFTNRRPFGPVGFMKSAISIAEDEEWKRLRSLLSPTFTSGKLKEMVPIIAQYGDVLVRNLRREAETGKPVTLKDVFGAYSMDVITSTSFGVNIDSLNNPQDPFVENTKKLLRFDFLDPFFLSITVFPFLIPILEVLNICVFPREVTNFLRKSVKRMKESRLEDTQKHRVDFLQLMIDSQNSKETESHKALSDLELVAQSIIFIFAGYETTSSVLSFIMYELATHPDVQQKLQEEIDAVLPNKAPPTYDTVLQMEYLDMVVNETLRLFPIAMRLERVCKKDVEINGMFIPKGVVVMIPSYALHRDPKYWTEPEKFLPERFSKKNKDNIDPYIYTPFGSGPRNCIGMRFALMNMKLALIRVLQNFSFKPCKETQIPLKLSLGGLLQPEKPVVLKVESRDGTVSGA
# Blood [20] = experiment: Drug uptake in FCA-induced hypersensitivity rat blood at 1 mg/kg, po administered with DMSO as vehicle; assay type: ADME, organism-based; design: dose 1 mg/kg, route oral; details: in vivo, read-out: Drug uptake; outline: as §2
# Blood [21] = experiment: Drug uptake in FCA-induced hypersensitivity rat blood at 3 mg/kg, po administered with DMSO as vehicle; assay type: ADME, organism-based; design: dose 3 mg/kg, route oral; details: in vivo, read-out: Drug uptake; outline: as §2
# Blood [22] = experiment: Drug uptake in FCA-induced hypersensitivity rat blood at 10 mg/kg, po administered with DMSO as vehicle; assay type: ADME, organism-based; design: dose 10 mg/kg, route oral; details: in vivo, read-out: Drug uptake; outline: as §2
# Blood [23] = experiment: Drug uptake in FCA-induced hypersensitivity rat blood at 30 mg/kg, po administered with DMSO as vehicle; assay type: ADME, organism-based; design: dose 30 mg/kg, route oral; details: in vivo, read-out: Drug uptake; outline: as §2
# Brain [24] = experiment: Drug uptake in FCA-induced hypersensitivity rat brain at 1 mg/kg, po administered with DMSO as vehicle; assay type: ADME, organism-based; design: dose 1 mg/kg, route oral; details: in vivo, read-out: Drug uptake; outline: as §2
smiles,measurement,setting,value
Cc1cc(C(=O)NCc2ccccc2)nn1Cc1cc(Cl)ccc1OCc1ccccc1,pIC50,[1],7.40
same,logD,[2],> 3.7
same,clearance,[3],75 mL/min/kg
same,Vd,[4],9.3 L/kg
same,half-life,[5],4.6 h
Cc1cc(NC(=O)OC(C)(C)C)nn1Cc1cc(Cl)ccc1OCc1ccccc1,concentration,Brain [6],473 nM
same,concentration,Brain [7],781 nM
same,concentration,Brain [8],836 nM
same,Kp,[9],2.66
same,Kp,[10],2.66
same,Kp,[11],2.26
same,Kp,[12],2.73
same,concentration at 18 h,[13],1400 nM
same,concentration at 18 h,[14],408 nM
same,clearance,[15],54 mL/min/kg
same,pIC50,[1],7.60
same,logD,[2],> 3.7
same,clearance,[3],42 mL/min/kg
same,Vd,[4],8.6 L/kg
same,half-life,[5],3 h
same,Kb,[16],50.1 nM
same,ED50,Rattus norvegicus,5.36 mg/kg
same,Kp,[17],3.44
same,pKi,[18],7.80
same,pKi,[19],< 5.00
same,pIC50,Cytochrome P450 1A2,< 4.00
same,pIC50,Cytochrome P450 2C19,< 4.00
same,pIC50,Cytochrome P450 2C9,4.80
same,pIC50,Cytochrome P450 2D6,< 4.00
same,pIC50,Cytochrome P450 3A4,< 4.00
same,concentration,Blood [20],57 nM
same,concentration,Blood [21],210 nM
same,concentration,Blood [22],302 nM
same,concentration,Blood [23],299 nM
same,concentration,Brain [24],106 nM
Cc1cc(NC(=O)C2CCOCC2)nn1Cc1cc(Cl)ccc1OCc1ccccc1,pIC50,[1],7.20
same,logD,[2],> 3.7
same,clearance,[3],55 mL/min/kg
same,Vd,[4],3.3 L/kg
same,half-life,[5],1 h

# From ChEMBL document CHEMBL1143088, “Non-acidic pyrazole EP1 receptor antagonists with in vivo analgesic efficacy” (Bioorg Med Chem Lett, 2008)
